Measured values published in ChEMBL document CHEMBL1125457, “Inhibitors of acyl-CoA:cholesterol acyltransferase. 1. Identification and structure-activity relationships of a novel series of fatty acid anilide hypocholesterolemic agents” (J Med Chem, 1992).

Key:
O-acyltransferase [1] = target: T1, O-acyltransferase (Oryctolagus cuniculus, UniProt G1SFD9); experiment: In vitro inhibition of acyl coenzyme A:cholesterol acyltransferase, in intestinal microsomes isolated from cholesterol-fed rabbits; parameters: species or system Intestine
T1 sequence (G1SFD9 1-524): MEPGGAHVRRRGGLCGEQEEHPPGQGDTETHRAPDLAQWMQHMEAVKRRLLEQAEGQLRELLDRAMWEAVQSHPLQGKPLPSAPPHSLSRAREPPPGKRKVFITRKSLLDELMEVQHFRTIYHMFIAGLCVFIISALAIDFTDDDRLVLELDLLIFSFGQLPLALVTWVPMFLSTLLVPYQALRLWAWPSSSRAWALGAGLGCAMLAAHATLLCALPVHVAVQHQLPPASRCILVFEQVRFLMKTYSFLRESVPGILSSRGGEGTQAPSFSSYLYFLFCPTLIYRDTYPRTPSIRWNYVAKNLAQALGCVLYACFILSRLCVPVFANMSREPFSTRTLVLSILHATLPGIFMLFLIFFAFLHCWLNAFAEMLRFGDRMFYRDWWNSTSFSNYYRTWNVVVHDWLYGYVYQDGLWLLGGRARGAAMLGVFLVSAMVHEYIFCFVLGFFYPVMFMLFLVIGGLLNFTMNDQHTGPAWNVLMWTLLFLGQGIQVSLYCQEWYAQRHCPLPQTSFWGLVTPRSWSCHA
Procedure, shortened: (§1)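 Rabbit intestinal mucosa scraped, washed, homogenized in phosphate/KCl/EDTA/sucrose buffer; microsomes pelleted at 100000g and stored at -70 °C. Microsomes (0.3 mg protein) with BSA (0.5 mg) and inhibitor in DMSO/Tween-20 preincubated 5 min at 37 °C. [1-14C]oleoyl-CoA (10 nmol, 0.05 μCi) then added for 5 min. Cholesteryl oleate extracted, separated by TLC and counted by scintillation. Four dilutions per compound, in triplicate.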

Rattus norvegicus [2] = species on record: Rattus norvegicus; experiment: Percent change in total cholesterol (TC) in cholic acid (0.3%) -cholesterol (1.5%) -peanut oil(5.5%) -fed rats.; assay type: functional
Procedure, shortened: (§2)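 Rats fed ad libitum for 1 week on a diet with peanut oil (5.5%), cholesterol (1.5%) and cholic acid (0.3%), with compound mixed in at 0.05% of the diet. Sacrificed in the fed state. Plasma total and/or HDL cholesterol measured as percent change versus cholesterol-fed controls. Significance by ANOVA followed by Fisher's multiple range test, p < 0.05.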

Rattus norvegicus [3] = species on record: Rattus norvegicus; experiment: Percent change in high density lipoprotein (HDL-cholesterol in cholesterol-fed rats.; assay type: functional; procedure, shortened: as §2
O-acyltransferase [4] = target: T1, O-acyltransferase; experiment: Tested in vitro to inhibit Acyl coenzyme A:cholesterol acyltransferase in intestinal microsomes isolated from cholesterol-fed rabbits.; parameters: species or system Intestine; procedure, shortened: as §1

| SMILES | IC50 (O-acyltransferase [1]) | Change (Rattus norvegicus [2]) | Change (Rattus norvegicus [3]) | IC50 (O-acyltransferase [4]) |
| --- | --- | --- | --- | --- |
| CCCCCCCC(C)(C)C(=O)Nc1c(OC)cc(OC)cc1OC | 0.18 µM | -13% | 2% | – |
| CCCCCCCCCCC(C)(C)C(=O)Nc1c(OC)cc(OC)cc1OCCCCCCC | 0.14 µM | – | – | – |
| CCCCCCCC/C=C/CCCCCCCC(=O)Nc1c(C)cccc1OC | 0.02 µM | -30% | – | – |
| CCCCCCCCCCC(C)(C)C(=O)Nc1c(C(C)C)cccc1C(C)C | 0.21 µM | – | – | – |
| CCCCCCCCCCCCC(C)C(=O)Nc1c(OC)cc(OC)cc1OC (configuration not stated) | – | -39% | – | – |
| CCCCCCCC/C=C/CCCCCCCC(=O)Nc1cc(Cl)c(OC)cc1OC | 0.52 µM | -7% | – | – |
| CCCCCCCCCCC(C)(C)C(=O)Nc1c(C)cccc1OCC | 0.18 µM | – | – | – |
| CCCCCCCCCCC(C)(C)C(=O)Nc1c(C)cc(C)cc1C | 0.194 µM | – | – | – |
| CCCCCCCC/C=C/CCCCCCCC(=O)Nc1cccc(C(=O)OC)c1C | > 5 µM | – | – | – |
| CCCCCCCCCCCCC(CC)C(=O)Nc1c(OC)cc(OC)cc1OC (configuration not stated) | 0.052 µM | -11% | – | – |
| CCCCCCCCCCCCC(C)(C)C(=O)Nc1c(OC)cc(OC)cc1OC | 0.063 µM | -45% | 19% | – |
| CCCCCCCCCCC1(C(=O)Nc2c(OC)cc(OC)cc2OC)CCCCC1 | 0.07 µM | -43% | – | – |
| CCCCCCCC/C=C/CCCCCCCC(=O)Nc1cccc(C)c1[N+](=O)[O-] | 12 µM | – | – | – |
| CCCCCCCCCCC(C)(C)C(=O)Nc1c(C)cc(Br)cc1C | 0.41 µM | – | – | – |
| CCCCCCCCCCC(C)(C)C(=O)Nc1c(F)cc(F)cc1F | 0.26 µM | – | – | – |
| CCCCCCCCCCCCCCC1(C(=O)Nc2c(OC)cc(OC)cc2OC)CC1 | 0.049 µM | -43% | 16% | – |
| CCCCCCCC/C=C/CCCCCCCC(=O)Nc1ccccc1-c1ccccc1 | 0.91 µM | – | – | – |
| CCCCCCCCCCC(C)(C)C(=O)Nc1c(CC)cccc1CC | 0.39 µM | – | – | – |
| CCCCCCCCCCC(C)(C)C(=O)Nc1c(OC)cc(OC)cc1OCC(=O)O | > 1 µM | – | – | – |
| CCCCCCCCCC(C)(C)C(=O)Nc1c(OC)cc(OC)cc1OC | – | -53% | 86% | 0.059 µM |
| CCCCCCCC/C=C/CCCCCCCC(=O)Nc1c(OC)cc(OC)cc1OC | – | -38% | – | 0.051 µM |
| CCCCCCCC/C=C/CCCCCCCC(=O)Nc1c(C)cccc1C(C)C | 0.023 µM | -45% | – | – |
| CCCCCCCCCCCCCCC(C)(C)C(=O)Nc1c(OC)cc(OC)cc1OC | 0.044 µM | -55% | 26% | – |
| CCCCCCCCC(C)(C)C(=O)Nc1c(OC)cc(OC)cc1OC | 0.059 µM | -43% | 53% | – |
| CCCCCCCC/C=C/CCCCCCCC(=O)Nc1c(C(C)C)cccc1C(C)C | 0.007 µM | -21% | – | – |

| SMILES | IC50 (O-acyltransferase [1]) | Change (Rattus norvegicus [2]) | Change (Rattus norvegicus [3]) | IC50 (O-acyltransferase [4]) |
| --- | --- | --- | --- | --- |
| CCCCCCCCCCC(C)C(=O)Nc1c(OC)cc(OC)cc1OC (configuration not stated) | – | – | – | 0.09 µM |
| CCCCCCCC/C=C/CCCCCCCC(=O)Nc1ccccc1C(=O)c1ccccc1 | > 10 µM | – | – | – |
| CCCCCCCC/C=C/CCCCCCCC(=O)Nc1ccccc1Cl | 75 µM | – | – | – |
| CCCCCCCC/C=C/CCCCCCCC(=O)Nc1ccc(CC(=O)OCC)c(C)c1 | 3 µM | -10% | – | – |
| CCCCCCCC/C=C/CCCCCCCC(=O)Nc1cc(C(=O)OC)ccc1OC | 0.43 µM | – | – | – |
| CCCCCCCCCCCCCCCC(=O)Nc1c(OC)cc(OC)cc1OC | 0.054 µM | -38% | – | – |
| CCCCCCCC/C=C/CCCCCCCC(=O)Nc1cc(OC)c(OC)cc1OC | 1.1 µM | – | – | – |
| CCCCCCCCCCC(C)(C)C(=O)Nc1cc(C(=O)OC)ccc1OC | 0.13 µM | – | – | – |
| CCCCCCCC/C=C/CCCCCCC(C)C(=O)Nc1c(OC)cc(OC)cc1OC (configuration not stated) | 0.036 µM | -40% | – | – |
| CCCCCCCC/C=C/CCCCCCCC(=O)Nc1cccc2c1CCCC2 | 0.35 µM | – | – | – |
| CCCCCCCCCCCCCCC(C)C(=O)Nc1c(OC)cc(OC)cc1OC (configuration not stated) | 0.031 µM | – | – | – |
| CCCCCCCCCCCCCCCCC(C)(C)C(=O)Nc1c(OC)cc(OC)cc1OC | 0.087 µM | -34% | 13% | – |
| CCCCCCCCCCCCCCCCCC(=O)Nc1c(OC)cc(OC)cc1OC | 0.052 µM | -11% | 31% | – |
| CCCCCCCCCCC(C)(C)C(=O)Nc1ccc(C)cc1C | 0.68 µM | – | – | – |
| CCCCCCCCCCCCCC(=O)Nc1c(OC)cc(OC)cc1OC | 0.19 µM | -44% | – | – |
| CCCCCCCCCCC(C)(C)C(=O)Nc1c(C)cccc1C | 1.3 µM | – | – | – |
| CCCCCCCCCCC1(C(=O)Nc2c(OC)cc(OC)cc2OC)CCCCCC1 | 0.093 µM | -42% | 9% | – |
| CCCCCCCCCCCCC1(C(=O)Nc2c(OC)cc(OC)cc2OC)CC1 | 0.058 µM | -40% | 27% | – |
| CCCCCCCCCCC(C)(C)C(=O)Nc1ccc(C)c(C)c1 | 1.66 µM | – | – | – |
| CCCCCCCC/C=C/CCCCCCCC(=O)Nc1c(CC)cccc1CC | 0.017 µM | -51% | – | – |
| CCCCCCCCCCC(CC)C(=O)Nc1c(OC)cc(OC)cc1OC (configuration not stated) | – | – | – | 0.073 µM |
| CCCCCCCC/C=C/CCCCCCCC(=O)Nc1ccccc1C(C)C | 0.6 µM | – | – | – |
| CCCCCCCC/C=C/CCCCCCCC(=O)Nc1ccc(F)cc1F | 32 µM | -19% | – | – |
| CCCCCCCC/C=C/CCCCCCCC(=O)Nc1c(O)cc(OC)cc1OC | 0.15 µM | – | – | – |
| CCCCCCCCCCC(C)(C)C(=O)Nc1c(O)cc(OC)cc1OC | 0.59 µM | – | – | – |

| SMILES | IC50 (O-acyltransferase [1]) | Change (Rattus norvegicus [2]) | Change (Rattus norvegicus [3]) | IC50 (O-acyltransferase [4]) |
| --- | --- | --- | --- | --- |
| CCCCCCCCCCC(CC)(CC)C(=O)Nc1c(OC)cc(OC)cc1OC | 0.097 µM | – | – | – |
| CCCCCCCC/C=C/CCCCCCCC(=O)Nc1cc(C(=O)OC)c(C)cc1C | 0.06 µM | -41% | – | – |
| CCCCCCCCCCC1(C(=O)Nc2c(OC)cc(OC)cc2OC)CCC1 | 0.039 µM | -57% | 73% | – |
| CCCCCCCCCCC(C)(C)C(=O)Nc1c(OC)cc(OC)cc1OCC(=O)OC | 2.3 µM | – | – | – |
| CCCCCCCCCCC(C)(C)C(=O)Nc1c(C)cccc1C(C)C | 0.24 µM | – | – | – |
| CCCCCCCC/C=C/CCCCCCCC(=O)Nc1c(C)cccc1OCC | 0.015 µM | -45% | – | – |
| CCCCCCCC/C=C/CCCCCCCC(=O)Nc1ccccc1CC | 1.2 µM | – | – | – |
| CCCCCCCC/C=C/CCCCCCC(C)(C)C(=O)Nc1c(OC)cc(OC)cc1OC | 0.044 µM | -60% | – | – |
| CCCCCCCC/C=C/CCCCCCCC(=O)Nc1ccc(OC)c(OC)c1 | – | – | – | 4.5 µM |
| CCCCCCCCCCC(C)(C)C(=O)Nc1c(C)cccc1Cl | 0.75 µM | – | – | – |
| CCCCCCCCCCC(C)(C)C(=O)Nc1c(C)cccc1OC | 0.21 µM | – | – | – |
| CCCCCCCC/C=C/CCCCCCCC(=O)Nc1c(Cl)cc(Cl)cc1Cl | 0.03 µM | -44% | – | – |
| CCCCCCCC/C=C/CCCCCCCC(=O)Nc1ccc(C)cc1C(=O)OC | 9.2 µM | – | – | – |
| C=C(CCCCCCCCCC)C(=O)Nc1c(OC)cc(OC)cc1OC | 0.2 µM | – | – | – |
| CCCCCCCC/C=C/CCCCCCCC(=O)Nc1c(F)cc(F)cc1F | – | 2% | – | 6.3 µM |
| CCCCCCCC/C=C/CCCCCCCC(=O)Nc1ccccc1OC | 8 µM | – | – | – |
| CCCCCCCC/C=C/CCCCCCCC(=O)Nc1c(C)cc(C)cc1C | 0.7 µM | -27% | – | – |
| CCCCCCCCCCC1(C(=O)Nc2c(OC)cc(OC)cc2OC)CCCC1 | 0.032 µM | -67% | 45% | – |
| CCCCCCCC/C=C/CCCCCCCC(=O)Nc1cc(C(=O)OC)c(OC)cc1OC | 1.1 µM | – | – | – |
| CCCCCCCC/C=C/CCCCCCCC(=O)Nc1ccc(OC)cc1OC | 3 µM | – | – | – |
| CCCCCCCCCCCCCCC(=O)Nc1c(OC)cc(OC)cc1OC | 0.065 µM | – | – | – |
| CCCCCCCC/C=C\CCCCCCCC(=O)Nc1c(C)cccc1C | – | -38% | – | 0.043 µM |
| CCCCCCCCCCC(C)(C)C(=O)Nc1c(OC)cc(OC)cc1OC [CL-976] | – | – | 94% | – |
